In ChEMBL document CHEMBL5247673, “Discovery of Small Molecules Targeting the Frameshifting Element RNA in SARS-CoV-2 Viral Genome” (ACS Med Chem Lett, 2023):
Active and inactive are the calls of the source. No cut-off for these calls is given here.

Legend:
Reticulocyte [1] = assay: Binding affinity to wild-type SARS-CoV-2 frameshift element RNA pseudoknot sequence transfected with Renilla/Firefly luciferase in rabbit reticulocyte lysate assessed as frameshifting by measuring ratio of renilla/firefly luminescence by dual-luciferase reporter assay; format: subcellular; settings: Severe acute respiratory syndrome coronavirus 2
Summary of the method: (§1)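 In vitro frameshifting reporter with the SARS-CoV-2 or RSV pseudoknot placed between Renilla (0 frame) and firefly (−1 frame) luciferases. Frameshifting was the luminescence ratio. Frameshifting and translation were normalized to WT plus DMSO. Controls were a 5′ stop codon, a 3′ stop codon and a same-frame construct. Data are mean ± SD, n = 3.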

[2] = Cytotoxicity against human MCF7 cells assessed as cell viability at 50 uM measured after 48 hrs by Cell-titer Glo luminescent assay relative to control; format: toxicity, cell-based; settings: read-out: Activity
Summary of the method: (§2)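 MCF-7 cell viability after 48 h compound exposure.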

[3] = test system: Severe acute respiratory syndrome coronavirus 2; assay: Binding affinity to 5'-CY5-labelled SARS-CoV-2 frameshift element RNA by SPR analysis
Summary of the method: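 Single-concentration SPR at 100 μM compound over immobilized FSE RNA, with the lead compound as positive control.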

[4] = Binding affinity to 5'-biotin-labelled SARS-CoV-2 frameshift element RNA assessed as dissociation constant by SPR analysis; set-up: species or system Severe acute respiratory syndrome coronavirus 2
Summary of the method: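 5′-Biotin FSE RNA was captured on a streptavidin-coated SPR surface. Compound was injected at 15.6–1000 μM, and KD came from steady-state fitting to a 1:1 Langmuir model. Stoichiometry was estimated from Rmax and the molecular ratio.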

Reticulocyte [5] = assay: Binding affinity to wild-type SARS-CoV-2 frameshift element RNA pseudoknot sequence transfected with Renilla/Firefly luciferase in rabbit reticulocyte lysate assessed as translation by measuring ratio of renilla luminescence by dual-luciferase reporter assay; format: subcellular; settings: Severe acute respiratory syndrome coronavirus 2; summary of the method: as §1
[6] = test system: Severe acute respiratory syndrome coronavirus 2; assay: Binding affinity to 5'-CY5-labelled SARS-CoV-2 frameshift element RNA by MST analysis
Summary of the method: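 Single-concentration MST screen against 5′-Cy5-labelled FSE RNA at 100 μM compound. A hit required an MST shift greater than 3SD of the DMSO signal, with the lead compound as positive control.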

Reticulocyte [7] = assay: Binding affinity to wild-type Rous sarcoma virus frameshift element RNA pseudoknot sequence transfected with Renilla/Firefly luciferase in rabbit reticulocyte lysate assessed as translation by measuring ratio of renilla luminescence by dual-luciferase reporter assay; format: subcellular; summary of the method: as §1
Reticulocyte [8] = assay: Binding affinity to wild-type Rous sarcoma virus frameshift element RNA pseudoknot sequence transfected with Renilla/Firefly luciferase in rabbit reticulocyte lysate assessed as frameshifting by measuring ratio of renilla/firefly luminescence by dual-luciferase reporter assay; format: subcellular; summary of the method: as §1
[9] = test system: Severe acute respiratory syndrome coronavirus 2; assay: Binding affinity to 5'-CY5-labelled SARS-CoV-2 frameshift element RNA at 50 uM by MST analysis
[10] = test system: Severe acute respiratory syndrome coronavirus 2; assay: Binding affinity to SARS-CoV-2 frameshift element RNA at 150 uM by water ligand observed gradient spectroscopic analysis
Summary of the method: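 WaterLOGSY NMR of 150 μM compound, alone and with 5 μM unlabelled FSE RNA. N-methyl-L-valine served as internal non-binding control, and a phase inversion of ligand peaks was read as binding.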

[11] = test system: Severe acute respiratory syndrome coronavirus 2; assay: Binding affinity to SARS-CoV-2 frameshift element RNA assessed as thermal stability by measuring change in melting temperature of RNA by circular dichroism analysis
Summary of the method: (§3)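 FSE RNA thermal melt with compound at 150 or 500 μM. Tm was taken from first-derivative melting curves and reported as ΔTm.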

[12] = test system: Severe acute respiratory syndrome coronavirus 2; assay: Binding affinity to SARS-CoV-2 frameshift element RNA assessed as thermal stability by measuring change in melting temperature of RNA at 500 uM by circular dichroism analysis; summary of the method: as §3
[13] = Binding affinity to 5'-CY5-labelled SARS-CoV-2 frameshift element RNA assessed as dissociation constant by MST analysis; set-up: species or system Severe acute respiratory syndrome coronavirus 2
Summary of the method: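 MST titration of the compound (4.9–500 μM) into 5′-Cy5-labelled FSE RNA. KD was fitted from T-jump values.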

MCF7 [14] = assay: Inhibition of programmed -1 ribosomal frameshifting in human MCF7 cells harboring pCherryGFP-Inframe-noFSE plasmid assessed as inhibition of GFP expression incubated for 30 mins by fluorescence microscopic analysis; format: functional, cell-based
Summary of the method: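 MCF-7 cells were treated with compound at various concentrations and transfected with an mCherry–FSE–GFP reporter: WT, a stop-codon negative control, or an in-frame no-FSE plasmid. GFP expression was the read-out, compared with a DMSO (0 μM) control. Data are mean ± SD of three independent experiments.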

[15] = test system: Severe acute respiratory syndrome coronavirus 2; assay: Binding affinity to 5'-Cy5-labelled SARS-CoV-2 frameshift element RNA at 10 uM by microarray-based fluorescence analysis
[16] = test system: Severe acute respiratory syndrome coronavirus 2; assay: Binding affinity to SARS-CoV-2 frameshift element RNA assessed as thermal stability by measuring change in melting temperature of RNA at 150 uM by circular dichroism analysis; summary of the method: as §3
Reticulocyte [17] = assay: Binding affinity to wild-type Rous sarcoma virus frameshift element RNA pseudoknot sequence transfected with Renilla/Firefly luciferase in rabbit reticulocyte lysate assessed as inhibition of translation by dual-luciferase reporter assay relative to control; format: subcellular; settings: concentration not given here; summary of the method: as §1
Reticulocyte [18] = assay: Binding affinity to wild-type Rous sarcoma virus frameshift element RNA pseudoknot sequence transfected with Renilla/Firefly luciferase in rabbit reticulocyte lysate assessed as reduction in frameshifting by dual-luciferase reporter assay relative to control; format: subcellular; set-up: scale not given: the % may be the effect or the level left; summary of the method: as §1
MCF7 [19] = assay: Cytotoxicity against human MCF7 cells assessed as reduction in cell viability upto 100 uM measured after 48 hrs by Cell-titer Glo luminescent assay; format: toxicity, cell-based; settings: mcf7, 48 h; summary of the method: as §2
Reticulocyte [20] = assay: Binding affinity to wild-type SARS-CoV-2 frameshift element RNA pseudoknot sequence transfected with Renilla/Firefly luciferase in rabbit reticulocyte lysate assessed as reduction in frameshifting by dual-luciferase reporter assay relative to control; format: subcellular; set-up: scale not given: the % may be the effect or the level left; settings: Severe acute respiratory syndrome coronavirus 2; summary of the method: as §1

In the case of `COc1ccc(-c2nc(NCCN3CCOCC3)c3cc(OC)ccc3n2)cc1`, the Ratio (Reticulocyte [1]) is reported as 0.98, the viability at 48 h, 50 µM [2] is reported as 95.6% and the Activity [3] is reported as “Active”. For the same molecule, the Kd [4] was 60 µM, the Ratio (Reticulocyte [5]) was 0.98 and the Activity [6] was “Active”. For the same molecule, the Ratio (Reticulocyte [7]) was 0.82 and the Ratio (Reticulocyte [8]) was 1.13.
In the case of `COc1ccc(-c2nc(NCCCN3CCC(N4CCCCC4)CC3)c3ccccc3n2)cc1`, the Activity [9] is reported as “inactive” and the Activity [10] is reported as “inactive”.
With `COc1ccccc1-c1nc(NCCN2CCOCC2)c2ccccc2n1` the Activity [3] was “Active” and the Activity [6] was “inactive”.
With `COc1ccc(-c2nc(NCCN3CCOCC3)c3cc(-c4ccc(S(N)(=O)=O)cc4)ccc3n2)cc1` the Activity [3] was “Active” and the Activity [6] was “inactive”.
In the case of `COc1ccc(-c2nc(NCCN3CCOCC3)c3cc(-c4ccc(N5CCOCC5)c(C)c4)ccc3n2)cc1`, the Activity [3] is reported as “Active” and the Activity [6] is reported as “inactive”.
With `COc1ccc(-c2nc(NCCN3CCOCC3)c3cc(OC)c(OC)cc3n2)cc1` the Activity [3] was “Active” and the Activity [6] was “Active”.
For `CCOC(=O)c1ccccc1NC(=O)N1CCCN(Cc2csc(C)n2)CC1`, the ΔTm [11] was 2.2 °C, the Ratio (Reticulocyte [1]) was 1.02 and the Ratio (Reticulocyte [5]) was 1.01. The Activity [6] was “Active”, the Ratio (Reticulocyte [7]) was 0.96 and the Ratio (Reticulocyte [8]) was 1.13.
In the case of `O=[N+]([O-])c1ccc(-c2nc(NCCN3CCOCC3)c3ccccc3n2)cc1`, the Activity [3] is reported as “inactive” and the Activity [6] is reported as “inactive”.
In the case of `COc1ccc(-c2nc(NCCN3CCOCC3)c3ccccc3n2)cc1`, the Ratio (Reticulocyte [1]) is reported as 0.99, the viability at 48 h, 50 µM [2] is reported as 91.6% and the Activity [3] is reported as “Active”. The Kd [4] was 147 µM, the Ratio (Reticulocyte [5]) was 1.35 and the Activity [6] was “Active”. It also gave a ΔTm [12] of -4.5 °C, a Ratio (Reticulocyte [7]) of 0.77 and a Kd [13] of 139 µM. For the same molecule, the inhibition (MCF7 [14]) was “inactive”, the Activity [10] was “Active” and the Ratio (Reticulocyte [8]) was 1.21. The Activity [15] was “Active” and the ΔTm [16] was -2.5 °C.
With `FC(F)(F)c1ccc(-c2nc(NCCN3CCOCC3)c3ccccc3n2)cc1` the Activity [3] was “Active” and the Activity [6] was “inactive”.
For `CCN(CCN1CCOCC1)c1nc(-c2ccc(OC)cc2)nc2ccccc12`, the Activity [3] was “Active” and the Activity [6] was “inactive”.
For `COc1ccc(-c2nc(NCCN3CCOCC3)c3ccc(C(F)(F)F)cc3n2)cc1`, the Activity [3] was “inactive” and the Activity [6] was “Active”.
In the case of `CCOC(=O)c1cccc(Nc2nc(-c3cccnc3)nc3ccccc23)c1`, the Activity [9] is reported as “inactive” and the Activity [10] is reported as “inactive”.
For `COc1ccc(-c2nc(NCCN3CCOCC3)c3cccc(OC)c3n2)cc1`, the Activity [3] was “Active” and the Activity [6] was “inactive”.
Work on `CCNCC1CCN(c2c(F)cc3c(=O)c(C(=O)O)cn(CC)c3c2F)C1` (stereo not drawn) [MERAFLOXACIN] yielded an inhibition (Reticulocyte [17]) of 30%, a ΔTm [11] of -3.7 °C and a Ratio (Reticulocyte [1]) of 0.21. The Ratio (Reticulocyte [5]) was 0.9, the Activity [6] was “Active” and the Ratio (Reticulocyte [7]) was 0.7. The Activity (Reticulocyte [18]) was 41%, the Activity (MCF7 [19]) was “Non-Toxic” and the Activity (Reticulocyte [20]) was 79%. For the same molecule, the Ratio (Reticulocyte [8]) was 0.59.
With `COc1ccc(-c2nc(NCCN3CCOCC3)c3ccc(-c4ccc(S(N)(=O)=O)cc4)cc3n2)cc1` the Activity [3] was “inactive” and the Activity [6] was “inactive”.
In the case of `COc1ccc(-c2nc(NCCN3CCOCC3)c3cc(-c4cn[nH]c4)ccc3n2)cc1`, the Activity [3] is reported as “Active” and the Activity [6] is reported as “inactive”.
In the case of `COc1ccc(-c2nc(N3CC(N4CCOCC4)C3)c3ccccc3n2)cc1`, the Activity [3] is reported as “Active” and the Activity [6] is reported as “inactive”.
With `COc1ccc(-c2nc(NCCN3CCOCC3)c3ccc(OC)cc3n2)cc1` the Activity [3] was “Active” and the Activity [6] was “Active”.
For `COc1ccc(-c2nc(NCCN3CCOCC3)c3cc([N+](=O)[O-])ccc3n2)cc1`, the Activity [3] was “inactive” and the Activity [6] was “inactive”.
For `COc1ccc(-c2nc(NCCN3CCOCC3)c3cc(C(F)(F)F)ccc3n2)cc1`, the Activity [3] was “inactive” and the Activity [6] was “Active”.
With `COc1ccc(-c2nc(NCCN3CCOCC3)c3ccc([N+](=O)[O-])cc3n2)cc1` the Activity [3] was “inactive” and the Activity [6] was “inactive”.
In the case of `COc1ccc(F)cc1COc1ccc(-c2nc(NCCN3CCOCC3)c3ccccc3n2)cc1`, the Activity [3] is reported as “inactive” and the Activity [6] is reported as “inactive”.
With `COc1ccc(-c2nc(NCCN3CCOCC3)c3c(OC)cccc3n2)cc1` the Activity [3] was “Active” and the Activity [6] was “inactive”.
In the case of `CC#CCOc1ccc(-c2nc(NCCN3CCOCC3)c3ccccc3n2)cc1`, the Activity [3] is reported as “inactive” and the Activity [6] is reported as “inactive”.
With `COc1ccc(-c2nc(NCCS(=O)(=O)N3CCOCC3)c3ccccc3n2)cc1` the Activity [3] was “Active” and the Activity [6] was “inactive”.
With `COc1cccc(-c2nc(NCCN3CCOCC3)c3ccccc3n2)c1` the Activity [3] was “inactive” and the Activity [6] was “inactive”.
In the case of `COc1ccc(-c2nc(NCCN3CCOCC3)c3ccc(-c4cn[nH]c4)cc3n2)cc1`, the Activity [3] is reported as “Active” and the Activity [6] is reported as “Active”.
In the case of `COc1ccc(-c2nc(NCCN3CCN(C)CC3)c3ccccc3n2)cc1`, the Activity [3] is reported as “Active” and the Activity [6] is reported as “Active”.
